Measurements from different studies.
Lines come from different studies, so protocols differ.

SMILES | species | sample | route | dose | setting | half-life [h]
COc1nc(-c2cc(C)c(N[C@@H](C)c3cc(F)cc(F)c3)nn2)ccc1-n1cnc(C)c1 | male CD-1 mouse | plasma | intravenous | 1 mg/kg | single dose | 3.1
Cc1noc(-c2ccc(CSCCC(=O)O)cc2)c1NC(=O)O[C@H](C)c1ccccc1Cl | mouse | plasma | oral | 50 mg/kg | – | 0.98
COc1ccc(C[C@@H](C(=O)NO)n2cc(CNS(=O)(=O)c3ccc(-c4ccccc4)s3)nn2)cc1 | female CD-1 mouse | plasma | intraperitoneal | 50 mg/kg | – | 0.5
CC(C)Oc1c(NC(=O)c2ccc(NC(=O)[C@H](CC(N)=O)NC(=O)c3ccc(NC(=O)c4ccc(C#N)cc4)cc3)cc2)ccc(C(=O)Nc2ccc(C(=O)O)cc2)c1O | male CD-1 mouse | plasma | intravenous | 5 mg/kg | single dose | 0.98
CCc1cc(C(=O)NC)c2nccc(N3CCc4c(cc(Cn5ccnc5)cc4-c4cn(C)nc4C(F)(F)F)C3=O)c2c1 | male CD-1 mouse | plasma | oral | 50 mg/kg | – | 1.5
CCc1ccc(Cc2cc([C@@H]3O[C@H](CO)[C@@H](O)[C@H](O)[C@H]3O)cc3c2CCC3)cc1 | male C57BL/6 mouse | plasma | intravenous | 1 mg/kg | – | 2.9
CC(C)(C)c1ccc(O)c(CN(Cc2cc(C(C)(C)C)ccc2O)C2CCC(NC(N)=O)CC2)c1 (stereo not shown) | male C57BL/6 mouse | brain | oral | 10 mg/kg | single dose | 7.36
COc1cc(OC)c2nccc(N3CCc4c(cc(Cn5ccnc5)cc4-c4cn(C)nc4C(F)(F)F)C3=O)c2c1 | male CD-1 mouse | plasma | intravenous | 3 mg/kg | – | 0.5
OC[C@H]1O[C@@H](c2ccc(Cl)c(Cc3ccc(O[C@H]4CCOC4)cc3)c2)[C@H](O)[C@@H](O)[C@@H]1O | CD-1 mouse | plasma | oral | 10 mg/kg | – | 0.5
CNC(=O)[C@H](Cc1c[nH]cn1)NC(=O)CN(CCCc1ccccc1)CC(=O)OC | male C57BL/6 mouse | plasma | intraperitoneal | 30 mg/kg | – | 0.117
COc1ccc(C(O)COc2ccc(-c3csc(-c4ccc(OCC(O)c5ccc(OC)c(OC)c5)cc4)n3)cc2)cc1OC (stereo not shown) | C57BL/6 mouse | plasma | oral | 30 mg/kg | – | 4.3
CC=Cc1ccc(O)c(OC)c1 | mouse | brain | intranasal | 100 mg/kg | – | 0.294
O=C(Nc1ccc(C(F)(F)F)cc1F)N1CCC(Cc2cccc(Oc3ccc(C(F)(F)F)cn3)c2)CC1 | male Swiss mouse | blood | oral | 1 mg/kg | – | 6
COC(=O)C1=C(C)OC(C)=C(C(C)=O)C1c1ccc(Cl)c(C(F)(F)F)c1 (stereo not shown) | C57BL/6 mouse | plasma | intravenous | 10 mg/kg | – | 0.25
CCCc1c(C2CCCCN2CCN2CCOCC2)[nH]c2cc(OC(F)(F)F)ccc12 (stereo not shown) | male mouse | plasma | oral | 30 mg/kg | – | 11
Cn1cnc2c(F)c(Nc3ccc(Br)cc3Cl)c(C(=O)NOCCO)cc21 | nude mouse | liver | oral | 5 mg/kg | single dose, tumour-bearing | 3.5
CN(C)C/C=C/C(=O)Nc1ccc(O[C@@H]2CCC[C@@H](Nc3ncc(Cl)c(-c4c[nH]c5ccccc45)n3)C2)cc1 | male Swiss mouse | plasma | intravenous | 3 mg/kg | – | 2.25
Cc1nc(-c2cnc(NC(C)C)n(C)c2=O)ccc1Oc1ccnc(-c2cnn(C)c2)c1 | female mouse | plasma | oral | 7.5 mg/kg | single dose | 14
CC[C@H](C)[C@@H]1NC(=O)[C@@](C)(NC(=O)[C@H](CCCNC(=N)N)NC(=O)[C@H](CC(C)C)NC(=O)[C@@H](NC(=O)[C@H](CCC(N)=O)NC(=O)[C@H](CC(C)C)NC(C)=O)[C@@H](C)O)CCCC=CCCC[C@@](C)(C(=O)N[C@@H](CC(C)C)C(=O)N[C@@H](Cc2ccc3ccccc3c2)C(N)=O)NC(=O)[C@H](CCCNC(=N)N)NC(=O)[C@H](CCC(N)=O)NC1=O | male BALB/c mouse | plasma | intravenous | 15 mg/kg | – | 1.8
Cc1nc(NC2Cc3cc(F)c(F)cc3C2)c2c(C)noc2n1 | male Swiss mouse | plasma | oral | 20 mg/kg | – | 0.9
Cc1cc(C)cc(NC(=O)c2cnn(-c3ccc(C(C)C)cc3)c2C2CCNCC2)c1 | SCID mouse | plasma | oral | 50 mg/kg | single dose | ~2
[Cl-].c1csc([I+]c2cccs2)c1 | mouse | plasma | intraperitoneal | 6 mg/kg | – | 0.08

SMILES | species | sample | route | dose | setting | half-life [h]
CN1CCC[C@H](CN2c3ccccc3Sc3ccccc32)C1.O=C(O)CCC(=O)O | mouse | plasma | oral | 64 mg/kg | single dose | 3.36
Cc1cc(Nc2ccc(S(F)(F)(F)(F)F)cc2)n2ncnc2n1 | male Swiss mouse | plasma | oral | 100 mg/kg | single dose | 14
COc1ccc(NC(=O)N2CCCCN3[C@H](COCCC(=O)O)[C@H](c4ccc(C#Cc5ccccc5)cc4)[C@@H]3C2)cc1 | mouse | plasma | intravenous | – | – | 2
CCc1cc(OC)c2nccc(N3CCc4c(cc(Cn5ccnc5)cc4-c4cn(C)nc4C(F)(F)F)C3=O)c2c1 | male CD-1 mouse | plasma | oral | 150 mg/kg | – | 1.6
Oc1nc2nonc2cc1Nc1ccc(OC(F)(F)F)cc1C(F)(F)F | male C57BL/6 mouse | plasma | oral | 10 mg/kg | – | > 15
COc1cc2c(Nc3ccc(Cl)c(Cl)c3F)ncnc2cc1OC[C@@H]1C[C@@H]2CN(C)C[C@@H]2C1 | FVB mouse | brain | oral | 70 mg/kg | single dose | 13.3
CNCCN(C)c1cc(C#N)cc(CCc2cc(C)cc(N)n2)c1 | male BALB/c mouse | plasma | intravenous | 2 mg/kg | – | 1.1
CCNc1nc2c(c(N3CC(=O)Nc4cc(OC)ccc43)n1)CCC2 | female C57BL/6 mouse | plasma | intravenous | 4 mg/kg | single dose | 0.51
Cc1cc(NC(=O)c2cccc3cc(-c4cccc5[nH]nc(N)c45)ccc23)ccc1F | male CD-1 mouse | brain | oral | 10 mg/kg | – | 2.06
CNC(=O)c1cc(OC)cc2c(N3CCc4c(cc(Cn5ccnc5)cc4-c4cn(C)nc4C(F)(F)F)C3=O)ccnc12 | male CD-1 mouse | plasma | intravenous | 3 mg/kg | – | 1.1
COc1ccc([C@@]23Oc4cc(OC)cc(OC)c4[C@]2(O)[C@H](O)[C@H](C(=O)N(C)C)[C@H]3c2ccccc2)cc1 | mouse | plasma | intravenous | 5 mg/kg | – | 1.5
O=C(NCCN1CCCC1)c1cc(-c2ccc(CN3CCOCC3)cc2)nc2ccc(F)cc12 | female NMRI mouse | blood | oral | 3 mg/kg | – | 19
C=C(C[C@H](N)C(=O)O)C(=O)NCc1ccc(F)cc1 | male CD-1 mouse | plasma | intravenous | 2.5 mg/kg | – | 0.8
CCOc1ccc(Cc2cc([C@@H]3O[C@H](CO)[C@@H](O)[C@H](O)[C@H]3O)ccc2Cl)cc1 | male C57BL/6 mouse | plasma | oral | 1 mg/kg | – | 3.7
COC(=O)CN(CCCc1ccccc1)CC(=O)N[C@@H](Cc1c[nH]cn1)c1nc(C)no1 | male C57BL/6 mouse | plasma | intraperitoneal | 30 mg/kg | – | 0.1
COc1ccc2nccc(N3CCc4c(cc(Cn5ccnc5)cc4-c4cn(C)nc4C(F)(F)F)C3=O)c2c1 | male CD-1 mouse | plasma | intravenous | 3 mg/kg | – | 0.7
COc1ccc(NC(=O)N2CCCCN3[C@H](CN(C)S(C)(=O)=O)[C@H](c4ccc(C#Cc5ccccc5)cc4)[C@@H]3C2)cc1 | mouse | plasma | intravenous | – | – | 5
Cc1ccc2cncc(N3CCc4c(cc(Cn5ccnc5)cc4-c4cn(C)nc4C(F)(F)F)C3=O)c2c1 | male CD-1 mouse | plasma | oral | 10 mg/kg | – | 1.1
CC1(C)CC[C@]2(C(=O)O)CC[C@]3(C)C(=CC[C@@H]4[C@@]5(C)C[C@@H](O)[C@H](OC(=O)/C=C/c6ccc(O)cc6)C(C)(C)[C@@H]5CC[C@]43C)[C@@H]2C1 (relative stereo) | mouse | plasma | intraperitoneal | 85 µmol/kg | single dose | 34.3
NCC1CCN(c2nc(-c3ccncc3)nc3sc4c(c23)CCCC4)CC1 | female CD-1 mouse | plasma | intravenous | 10 mg/kg | – | 2.8
COc1nc(-c2cc(C)c(N[C@@H](C)c3ccc(F)cc3)nn2)ccc1-n1cnc(C)c1 | male CD-1 mouse | plasma | intravenous | 1 mg/kg | single dose | 2.93
